The nature of series [1]: Cytotoxicity against mock-infected human MT4 cells after 96 hrs by MTT assay. The format is cell-based. In a few lines: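 Exponentially growing MT-4 cells were seeded at 1 × 10^5 cells/mL in RPMI-1640 with 10% FBS and held at 37 °C, 5% CO2 with serial compound dilutions. Viability was read by MTT after 96 h. CC50 from linear regression against untreated controls.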
Background: Formazan colour is commonly taken as a measure of viable cells.

For the next series, the system named is Reovirus sp. Briefly: Antiviral activity against Reovirus type-1 infected in BHK21 cells assessed as inhibition of virus-induced cytopathogenicity after 3 to 4 days by MTT assay. The format is functional, organism-based. Particulars: BHK-21.
A short description of series [2]: Cytotoxicity against mock-infected MDBK cells after 48 to 96 hrs by MTT assay. Format: cell-based, Bos taurus. To be noted: cattle. Summed up:
(§1)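 Mock-infected MDBK (6 × 10^5 cells/mL; MEM-E, 10% horse serum, 1 mM pyruvate) or BHK (1 × 10^6 cells/mL; MEM-E, 10% FBS) cells were incubated at 37 °C, 5% CO2 with serial dilutions from 100 µM, 1:5. Viability by MTT after 48–96 h. CC50 from linear regression against untreated controls.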

The subject of another series is Poliovirus 1. Briefly: Antiviral activity against Poliovirus type 1 Sabin strain infected in african green monkey Vero 76 cells assessed as reduction in plaque number after 2 days by plaque reduction assay. Format: functional, organism-based. To be noted: Enterovirus C, 48 h. A general note: In a plaque reduction assay, fewer plaques than in the control indicate reduced infectivity or spread.

The test system of series [3] is Bovine viral diarrhea virus 1. Kind of series: Antiviral activity against Bovine viral diarrhea virus infected in MDBK cells assessed as inhibition of virus-induced cytopathogenicity after 3 to 4 days by MTT assay. The format is functional, organism-based. To be noted: Bovine viral diarrhea virus isolates and strains. For orientation: Protection from cytopathic effect is a common read-out in antiviral testing.

For series [4], the system named is Human immunodeficiency virus 1. Kind of series: Antiviral activity against HIV1 infected in human MT4 cells assessed as inhibition of virus-induced cytopathogenicity after 4 days by MTT assay. Format: functional, organism-based. To be noted: Human immunodeficiency virus 1, MT4, 96 h. Summed up: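 MT-4 cells (1 × 10^4/well in RPMI) were infected acutely with HIV-1 IIIB, 100 CCID50 (m.o.i. 0.01), with serial dilutions from 100 µM, 1:5. After 4 days at 37 °C, protection from virus-induced cytopathogenicity was read by MTT. EC50 came from linear regression against untreated controls.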

The subject of series [5] is Respiratory syncytial virus. Briefly: Antiviral activity against Respiratory syncytial virus infected in african green monkey Vero 76 cells assessed as reduction in plaque number after 5 days by plaque reduction assay. The format is functional, organism-based. Particulars: human respiratory syncytial virus, 120 h.
Series [6] concerns Vesicular stomatitis virus. Briefly: Antiviral activity against Vesicular stomatitis virus infected in african green monkey Vero 76 cells assessed as reduction in plaque number after 2 days by plaque reduction assay. Particulars: 48 h. Format: functional, organism-based.
A short description of series [7]: Selectivity index, ratio of CC50 for african green monkey Vero 76 cells to EC50 for Coxsackievirus B5. Particulars: read-out: Ratio CC50/EC50. Format: toxicity, cell-based. In a few lines:
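Mock-infected Vero-76 cells were tested in parallel on the same 24-well plates as the plaque assays (seeding 4 × 10^5 cells/mL, D-MEM with FBS), with serial compound dilutions at 37 °C, 5% CO2. Viability was read after 48–96 h by crystal violet staining. CC50 by linear regression; selectivity index = Vero-76 CC50/EC50 for CVB-5 or RSV.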

Series [8] in a line: Cytotoxicity against mock-infected BHK21 cells after 48 to 96 hrs by MTT assay. Particulars: Mesocricetus auratus, BHK-21. The format is functional. In a few lines:
as §1

The test system of a further series is Yellow fever virus. Briefly: Antiviral activity against Yellow fever virus infected in BHK21 cells assessed as inhibition of virus-induced cytopathogenicity after 3 to 4 days by MTT assay. Particulars: BHK-21. Format: functional, organism-based.
The test system of the next series is Vaccinia virus. Kind of series: Antiviral activity against Vaccinia Virus infected in african green monkey Vero 76 cells assessed as reduction in plaque number after 3 days by plaque reduction assay. The format is functional, organism-based. Particulars: Orthopoxvirus vaccinia, 72 h.
The nature of series [9]: Cytotoxicity against mock-infected african green monkey Vero 76 cells after 48 to 96 hrs by MTT assay. The format is cell-based. To be noted: chlorocebus sabaeus, mock-infected Vero 76 cells.
Another series relates to Coxsackievirus B5. Briefly: Antiviral activity against Coxsackievirus B5 infected in african green monkey Vero 76 cells assessed as reduction in plaque number after 3 days by plaque reduction assay. The format is functional, organism-based. Particulars: Enterovirus B, 72 h.
The subject of the next series is Human alphaherpesvirus 1. Briefly: Antiviral activity against HSV1 infected in african green monkey Vero 76 cells assessed as reduction in plaque number after 3 days by plaque reduction assay. Format: functional, organism-based. Particulars: Human alphaherpesvirus 1, Vero, 72 h.

Each structure is given as a SMILES string.

As for `Nc1ccc(Cc2nc3cc(C(F)(F)F)ccc3[nH]2)cc1`, the CC50 at 96 h in series [1] was more than 100 µM. The EC50 (in the series with Reovirus sp.; in the series with Poliovirus 1; in series [3]; in [4]; in [5]; in series [6]) was more than 100 µM in each case. Further, the concentration for a half-maximal effect (EC50) was more than 100 µM in the series on Yellow fever virus, more than 100 µM in the series on Vaccinia virus, 11 µM in the series with Coxsackievirus B5 and more than 100 µM with Human alphaherpesvirus 1. For the same compound, the CC50 in [2], in series [8] and in series [9] was more than 100 µM each time. Moreover, the selectivity ratio in series [7] is more than 9.09.

For the compound `FC(F)(F)c1ccc2c(c1)nc(-c1ccc(Cl)cc1)n2C[C@@H]1CCCN2CCCC[C@H]12`, the midpoint of cytotoxicity in series [1], the CC50 at 96 h, lay at 24 µM. For the same compound, the EC50 (in the series on Reovirus sp.; in the series with Poliovirus 1; in series [3]; in [4]; in series [5]; in series [6]) was more than 100 µM each time. In addition, the EC50 was more than 100 µM in the series with Yellow fever virus, more than 100 µM in the series on Vaccinia virus, 14 µM with Coxsackievirus B5 and more than 100 µM in the series on Human alphaherpesvirus 1. Besides, the CC50 in series [2] amounted to 40 µM; in series [8] it was 75 µM; in series [9], 24 µM. Besides, the selectivity ratio in series [7] worked out at 1.71.

In turn, `FC(F)(F)c1ccc2c(c1)nc(Cc1ccccc1)n2C[C@H]1CCCN2CCCC[C@H]12` came in with a half-maximal cytotoxic concentration (CC50) at 96 h in series [1] of 100 µM. Moreover, the 50% effective concentration (EC50) (with Reovirus sp.; in the series on Poliovirus 1; in series [3]; in [4]; in series [5]; in [6]) was more than 100 µM each time. The EC50 with Yellow fever virus is more than 100 µM; with Vaccinia virus it was more than 100 µM; in the series on Coxsackievirus B5, 75 µM; in the series with Human alphaherpesvirus 1, more than 100 µM. Also, the CC50 in series [2] was 28 µM; in [8], 25 µM; in series [9] it was 93 µM. Besides, the selectivity ratio in series [7] stood at 1.24.

Consider `c1ccc(-c2nc3ccccc3n2[C@H]2CCCN3CCCC[C@H]23)cc1`, for which the CC50 at 96 h in series [1] was more than 100 µM. In addition, the EC50 is more than 100 µM with Reovirus sp.; more than 100 µM with Poliovirus 1; more than 100 µM in series [3]; more than 100 µM in series [4]; more than 100 µM in series [5]; 68 µM in series [6]. In addition, the EC50 with Yellow fever virus is more than 100 µM; in the series with Vaccinia virus it was more than 100 µM; with Coxsackievirus B5, 80 µM; in the series with Human alphaherpesvirus 1, more than 100 µM. Also, the CC50 was more than 100 µM in [2], more than 100 µM in series [8] and not below 100 µM in series [9]. In addition, the selectivity ratio in series [7] was more than 1.25.

`Oc1ccc(-c2nc3cc(C(F)(F)F)ccc3n2C[C@@H]2CCCN3CCCC[C@H]23)cc1` gave a CC50 at 96 h in series [1] of 21 µM. The concentration for a half-maximal effect (EC50) in the series on Reovirus sp. is 32 µM; in the series on Poliovirus 1 it was more than 100 µM; in series [3], more than 100 µM; in series [4], more than 100 µM; in series [5], more than 100 µM; in [6], more than 100 µM. The EC50 is more than 100 µM with Yellow fever virus, more than 100 µM in the series with Vaccinia virus, 26 µM with Coxsackievirus B5 and more than 100 µM in the series on Human alphaherpesvirus 1. The CC50 in series [2] was 48 µM; in series [8], 60 µM; in [9], 78 µM. The selectivity ratio in [7] was 3.

Consider `FC(F)(F)c1ccc2c(c1)nc(CC1CCCC1)n2C[C@@H]1CCCN2CCCC[C@H]12`, for which the CC50 at 96 h in series [1] was determined as 11 µM. Moreover, the EC50 (in the series with Reovirus sp.; in the series on Poliovirus 1; in series [3]; in series [4]; in [5]; in series [6]) was more than 100 µM in each case. Also, the EC50 is more than 100 µM in the series with Yellow fever virus, more than 100 µM with Vaccinia virus, 11 µM in the series with Coxsackievirus B5 and more than 100 µM in the series with Human alphaherpesvirus 1. Further, the cytotoxic concentration (CC50) in series [2] is 35 µM; in series [8], 32 µM; in series [9], more than 100 µM. In addition, the selectivity ratio in series [7] was more than 9.09.

In series [1], `CCN(CC)CCCn1c(Cc2ccc(Cl)c(Cl)c2)nc2cc(C(F)(F)F)ccc21` came in with a CC50 at 96 h of 40 µM. Also, the EC50 in the series on Reovirus sp. was more than 100 µM; with Poliovirus 1, 63 µM; in [3], more than 100 µM; in series [4], more than 100 µM; in [5], more than 100 µM; in series [6], more than 100 µM. Besides, the EC50 in the series with Yellow fever virus was more than 100 µM; with Vaccinia virus it was more than 100 µM; in the series on Coxsackievirus B5, 17 µM; with Human alphaherpesvirus 1, more than 100 µM. Besides, the figures for the CC50 in series [2], in series [8] and in series [9] were 26 µM, more than 100 µM and more than 100 µM, respectively. Moreover, in series [7], the selectivity ratio was more than 5.88.

Take `c1ccc2[nH]c(SC[C@@H]3CCCN4CCCC[C@H]34)nc2c1`: the CC50 at 96 h in [1] was more than 100 µM. The EC50 (in the series with Reovirus sp.; in the series on Poliovirus 1; in series [3]; in [4]; in series [5]; in series [6]) was more than 100 µM in each case. Further, the EC50 is more than 100 µM in the series on Yellow fever virus, more than 100 µM in the series with Vaccinia virus, 48 µM with Coxsackievirus B5 and more than 100 µM in the series with Human alphaherpesvirus 1. Also, the CC50 in series [2], in [8] and in series [9] was more than 100 µM in each case. The selectivity ratio in [7] is more than 2.08.

`c1ccc(-n2c(C[C@@H]3CCCN4CCCC[C@H]34)nc3ccccc32)cc1`: in [1], half-maximal cytotoxicity (CC50 at 96 h) was put at 33 µM. In addition, the EC50 in the series on Reovirus sp. is more than 100 µM; in the series with Poliovirus 1 it was more than 100 µM; in [3], 89 µM; in series [4], more than 100 µM; in series [5], more than 100 µM; in series [6], more than 100 µM. The EC50 in the series with Yellow fever virus is more than 100 µM; with Vaccinia virus, more than 100 µM; in the series with Coxsackievirus B5, 49 µM; in the series with Human alphaherpesvirus 1, more than 100 µM. For the same compound, the half-maximal cytotoxic concentration (CC50) is more than 100 µM in [2], 30 µM in series [8] and more than 100 µM in series [9]. Further, in series [7], the selectivity ratio is more than 2.04.

As for `COc1ccc(Cc2nc3cc(C(F)(F)F)ccc3[nH]2)cc1`, in [1], it took 69 µM to reach half-maximal cytotoxicity (CC50 at 96 h). Moreover, the EC50 (with Reovirus sp.; in the series with Poliovirus 1; in series [3]; in [4]; in [5]; in series [6]) was more than 100 µM in each case. In addition, the EC50 is more than 100 µM with Yellow fever virus, more than 100 µM with Vaccinia virus, 20 µM in the series on Coxsackievirus B5 and more than 100 µM in the series on Human alphaherpesvirus 1. For the same compound, the CC50 in [2] came to 56 µM; in series [8], 60 µM; in series [9] it was 92 µM. Further, the selectivity ratio in [7] was 4.6.

On to `Clc1ccc(Cc2nc3cc(Cl)c(Cl)cc3n2C[C@@H]2CCCN3CCCC[C@H]23)cc1`, for which the CC50 at 96 h in series [1] came to 17 µM. Moreover, the concentration for a half-maximal effect (EC50) (in the series with Reovirus sp.; with Poliovirus 1; in series [3]; in series [4]; in series [5]; in series [6]) was more than 100 µM each time. Further, the EC50 is more than 100 µM with Yellow fever virus, more than 100 µM in the series with Vaccinia virus, 28 µM with Coxsackievirus B5 and more than 100 µM in the series on Human alphaherpesvirus 1. Further, the CC50 was more than 100 µM in [2], 30 µM in series [8] and more than 100 µM in [9]. The selectivity ratio in series [7] is more than 3.57.

By CC50 is commonly meant the concentration at which the toxic effect on the cells reaches its halfway point. A word on the EC50: it is the concentration at which the effect is half-maximal.

Values taken from ChEMBL document CHEMBL3351523 (Bioorg Med Chem, 2014).
